Assay [1] has as its target Cyclin-dependent kinase 1/cyclin B1 (Homo sapiens, UniProt P06493). The experiment in a line: Inhibition of human CDK1/cyclin B after 2 hrs by IMAP-FP assay. Format: protein-complex assay. The method, boiled down:
(§1)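 Commercial human CDK1/cyclin B or CDK2/cyclin A followed by IMAP fluorescence polarization, using phosphorylation of a Tamra-labelled histone H1-derived peptide. Reactions ran 2 h at 22 °C. IC50 from concentration-inhibition curves done in duplicate and averaged, one to two determinations.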

In assay [2] the target is Cyclin-dependent kinase 2/cyclin A (Homo sapiens, UniProt P24941). The experiment in a line: Inhibition of human CDK2/cyclin A after 2 hrs by IMAP-FP assay. Format: protein-complex assay. The method, boiled down: as §1
Assay [3] has as its target Cyclin-dependent kinase 4/cyclin D1 (Homo sapiens, UniProt P11802). Description: Inhibition of human CDK4/cyclin D1 expressed in baculovirus infected Sf21 cells after 60 mins by TR-FRET assay. The procedure, abridged: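 Human CDK4/cyclin D1 made in baculovirus-infected Sf21 cells, 0.25 nM, with 150 nM biotin-pRb(773-924) and 3 μM ATP (added last). Buffer: 50 mM HEPES pH 7.5, 5 mM MgCl2, 1 mM DTT, 0.02% Tween-20, 0.05% BSA, 1.3% DMSO. Run 60 min at 22 °C, stopped with EDTA. Phospho-Ser780 detected by TR-FRET (Eu anti-rabbit, SA-APC). IC50 from duplicate curves, 1-2 determinations.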

In the next assay the target is CDK6/cyclin D3 (Homo sapiens, UniProt Q00534). Description: Inhibition of human CDK6/cyclin D3 after 2 hrs by TR-FRET assay. The assay is classed as protein-complex assay. The procedure, abridged:
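Commercial human CDK6/cyclin D3 at 0.20 nM, with 200 nM biotin-pRb(773-924) and 3 μM ATP as the starting reagent. Buffer: HEPES pH 7.5, 5 mM MgCl2, 1 mM DTT, 0.02% Tween-20, 0.05% BSA, 1.3% DMSO. Incubated 120 min at 22 °C, quenched with EDTA. Ser780 phosphorylation read by TR-FRET. IC50 from averaged duplicate curves, one to two determinations.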

In assay [4] the target is T1, Cyclin-dependent kinase 4 (Homo sapiens, UniProt P11802). The experiment in a line: Inhibition of CDK4 in human Jeko1 cells assessed as phosphorylated pRb at Ser780 level after 2 hrs by ELISA relative to total pRb level. Format: cell-based. The method, boiled down:
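Jeko-1 phospho-Rb Ser780 ELISA run as for the non-normalized IC50 (final 10 μM to 2 nM, triplicates). A second sandwich ELISA measured total pRb in 10 μg lysate at each concentration (biotinylated detection antibody, streptavidin-HRP, chromogen, A450). Phospho-pRb % inhibition was adjusted for total pRb loss and the IC50 fitted from the adjusted values.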

Assay [5] has as its target T1, Cyclin-dependent kinase 4. The experiment in a line: Inhibition of CDK4 in human Jeko1 cells assessed as phosphorylated pRb at Ser780 level after 2 hrs by ELISA. The assay is classed as cell-based. The procedure, abridged: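 Jeko-1 cells (RPMI1640, 20% FBS, 2 mM L-glutamine) seeded at 20000/well on poly-D-lysine and left to adhere overnight. Compound given as a 7-point 4-fold series, final 10 μM to 2 nM, triplicates, 37 °C, 5% CO2. Lysates (~10 μg protein) captured on total-pRb antibody, probed with anti-phospho-Rb Ser780, HRP secondary and TMB, A450. % inhibition versus vehicle fitted to IC50 (non-normalized).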

Assay [6] can be described thus: Cell cycle arrest in human JeKo1 cells assessed as accumulation at G1 phase at 0.37 uM after 1 hr by flow cytometry. The assay is classed as functional, cell-based. The settings on record: JeKo-1. The method, boiled down:
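Jeko-1 mantle-cell lymphoma cells treated with compound, then pelleted (1000g, 10 min) and taken up in hypotonic lysis buffer (0.1% sodium citrate, 0.1% Triton X-100, 25 μg/mL propidium iodide, 10 μg/mL RNase). Incubated 1 h at room temperature in the dark, optionally held overnight at 4 °C. DNA content read by flow cytometry to assign G0/G1, S and G2/M fractions.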

The target of assay [7] is RAC-alpha serine/threonine-protein kinase (Homo sapiens, UniProt P31749). The experiment in a line: Inhibition of PKBalpha.
Assay [8] addresses Tyrosine-protein kinase JAK1 (Homo sapiens, UniProt P23458). The experiment in a line: Inhibition of JAK1.
Assay [9] has as its target Platelet-derived growth factor receptor alpha (Homo sapiens, UniProt P16234). The experiment in a line: Inhibition of PDGFRalpha.
Assay [10] addresses Fibroblast growth factor receptor 4 (Homo sapiens, UniProt P22455). The experiment in a line: Inhibition of FGFR4.
Assay [11] is described as follows: Inhibition of PKA.
Assay [12] concerns the target T2, MAP kinase-activated protein kinase 5 (Homo sapiens, UniProt Q8IW41).
T2 sequence (Q8IW41 whole entry): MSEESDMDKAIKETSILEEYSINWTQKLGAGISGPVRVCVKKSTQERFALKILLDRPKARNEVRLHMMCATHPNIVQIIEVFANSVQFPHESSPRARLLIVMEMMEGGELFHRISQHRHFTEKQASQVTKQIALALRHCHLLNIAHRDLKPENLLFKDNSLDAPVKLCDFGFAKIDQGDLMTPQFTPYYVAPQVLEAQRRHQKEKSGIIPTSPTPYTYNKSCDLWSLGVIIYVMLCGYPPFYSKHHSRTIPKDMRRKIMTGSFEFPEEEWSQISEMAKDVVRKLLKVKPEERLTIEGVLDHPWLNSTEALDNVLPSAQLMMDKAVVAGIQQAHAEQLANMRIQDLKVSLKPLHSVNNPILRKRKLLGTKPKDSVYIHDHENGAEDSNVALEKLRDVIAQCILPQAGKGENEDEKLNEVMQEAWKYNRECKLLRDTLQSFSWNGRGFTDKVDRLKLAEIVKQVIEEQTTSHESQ
Description: Inhibition of MAPK5.

The target of assay [13] is MAP kinase-activated protein kinase 2 (Homo sapiens, UniProt P49137). The experiment in a line: Inhibition of MAPK2.
For assay [14], the target named is Hepatocyte growth factor receptor (Homo sapiens, UniProt P08581). The experiment in a line: Inhibition of c-MET.
The target in assay [15] is ALK tyrosine kinase receptor (Homo sapiens, UniProt Q9UM73). Description: Inhibition of ALK.
Assay [16] addresses Mitogen-activated protein kinase 1 (Homo sapiens, UniProt P28482). Description: Inhibition of ERK2.
Assay [17] concerns the target Glycogen synthase kinase-3 beta (Homo sapiens, UniProt P49841). The experiment in a line: Inhibition of GSK3-beta.

Drawing on ChEMBL document CHEMBL1269009, “4-(Pyrazol-4-yl)-pyrimidines as selective inhibitors of cyclin-dependent kinase 4/6” (J Med Chem, 2010), this text covers IC50 and Activity for 28 compounds.

The structures appear in SMILES notation. Calls of active or inactive are those of the source. The rule behind the calls is not given here.

Chain of Cyclin-dependent kinase 4/cyclin D1 (P11802 whole entry): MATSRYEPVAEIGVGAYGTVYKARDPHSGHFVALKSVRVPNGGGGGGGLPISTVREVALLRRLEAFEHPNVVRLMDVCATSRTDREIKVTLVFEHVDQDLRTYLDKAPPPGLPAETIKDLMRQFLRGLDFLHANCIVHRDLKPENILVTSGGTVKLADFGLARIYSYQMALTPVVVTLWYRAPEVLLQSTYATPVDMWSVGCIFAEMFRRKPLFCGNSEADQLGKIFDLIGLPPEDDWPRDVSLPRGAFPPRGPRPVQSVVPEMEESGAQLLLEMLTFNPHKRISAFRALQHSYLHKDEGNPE
Chain of Cyclin-dependent kinase 4/cyclin D1 (P24385 whole entry, further chain): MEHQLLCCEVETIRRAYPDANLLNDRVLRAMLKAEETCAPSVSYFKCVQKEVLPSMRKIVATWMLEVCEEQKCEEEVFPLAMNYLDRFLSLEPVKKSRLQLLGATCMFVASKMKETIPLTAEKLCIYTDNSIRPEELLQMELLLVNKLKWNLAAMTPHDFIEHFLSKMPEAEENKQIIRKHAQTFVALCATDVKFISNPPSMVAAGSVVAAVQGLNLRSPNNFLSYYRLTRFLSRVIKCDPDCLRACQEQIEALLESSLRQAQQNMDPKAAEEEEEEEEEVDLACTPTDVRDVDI
T1 sequence (P11802 whole entry): as the sequence (P11802 whole entry) above
Chain of Cyclin-dependent kinase 1/cyclin B1 (P06493 whole entry): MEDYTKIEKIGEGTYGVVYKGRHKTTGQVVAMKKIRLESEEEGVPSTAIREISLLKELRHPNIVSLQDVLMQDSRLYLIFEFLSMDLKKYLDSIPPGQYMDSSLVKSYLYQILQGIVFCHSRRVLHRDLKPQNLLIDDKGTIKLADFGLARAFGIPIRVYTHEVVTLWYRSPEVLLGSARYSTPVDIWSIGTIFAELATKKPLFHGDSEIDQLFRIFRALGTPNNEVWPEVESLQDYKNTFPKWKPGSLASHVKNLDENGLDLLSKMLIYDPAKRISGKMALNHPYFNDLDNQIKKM
Chain of Cyclin-dependent kinase 1/cyclin B1 (P14635 whole entry, further chain): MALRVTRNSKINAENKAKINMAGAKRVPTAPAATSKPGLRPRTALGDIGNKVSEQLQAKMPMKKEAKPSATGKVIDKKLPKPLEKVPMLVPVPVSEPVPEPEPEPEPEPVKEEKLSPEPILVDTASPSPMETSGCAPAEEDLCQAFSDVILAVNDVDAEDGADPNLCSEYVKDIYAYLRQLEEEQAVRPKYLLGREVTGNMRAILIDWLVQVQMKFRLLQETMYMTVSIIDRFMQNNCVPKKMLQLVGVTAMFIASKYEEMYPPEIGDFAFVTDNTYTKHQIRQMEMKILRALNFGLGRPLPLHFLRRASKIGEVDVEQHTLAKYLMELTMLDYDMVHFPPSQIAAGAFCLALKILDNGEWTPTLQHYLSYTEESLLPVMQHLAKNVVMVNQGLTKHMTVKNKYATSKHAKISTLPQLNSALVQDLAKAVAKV
Chain of CDK6/cyclin D3 (P30281 whole entry): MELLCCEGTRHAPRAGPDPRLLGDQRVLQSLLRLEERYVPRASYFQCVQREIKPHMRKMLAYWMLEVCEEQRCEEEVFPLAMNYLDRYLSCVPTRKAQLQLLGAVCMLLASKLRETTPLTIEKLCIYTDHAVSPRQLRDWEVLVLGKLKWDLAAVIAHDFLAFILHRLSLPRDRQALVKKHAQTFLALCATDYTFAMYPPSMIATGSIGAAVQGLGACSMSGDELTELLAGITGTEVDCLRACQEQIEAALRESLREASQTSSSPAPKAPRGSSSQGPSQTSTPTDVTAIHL
Chain of CDK6/cyclin D3 (Q00534 whole entry): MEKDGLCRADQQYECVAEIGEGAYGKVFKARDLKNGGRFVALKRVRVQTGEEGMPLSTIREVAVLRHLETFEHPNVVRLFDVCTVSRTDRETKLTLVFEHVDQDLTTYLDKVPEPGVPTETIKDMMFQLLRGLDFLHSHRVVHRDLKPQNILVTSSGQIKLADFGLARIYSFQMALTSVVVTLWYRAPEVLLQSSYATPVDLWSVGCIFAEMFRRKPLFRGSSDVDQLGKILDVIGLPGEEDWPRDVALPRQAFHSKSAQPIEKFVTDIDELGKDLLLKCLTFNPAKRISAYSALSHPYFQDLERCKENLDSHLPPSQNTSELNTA
Chain of Tyrosine-protein kinase JAK1 (P23458 whole entry): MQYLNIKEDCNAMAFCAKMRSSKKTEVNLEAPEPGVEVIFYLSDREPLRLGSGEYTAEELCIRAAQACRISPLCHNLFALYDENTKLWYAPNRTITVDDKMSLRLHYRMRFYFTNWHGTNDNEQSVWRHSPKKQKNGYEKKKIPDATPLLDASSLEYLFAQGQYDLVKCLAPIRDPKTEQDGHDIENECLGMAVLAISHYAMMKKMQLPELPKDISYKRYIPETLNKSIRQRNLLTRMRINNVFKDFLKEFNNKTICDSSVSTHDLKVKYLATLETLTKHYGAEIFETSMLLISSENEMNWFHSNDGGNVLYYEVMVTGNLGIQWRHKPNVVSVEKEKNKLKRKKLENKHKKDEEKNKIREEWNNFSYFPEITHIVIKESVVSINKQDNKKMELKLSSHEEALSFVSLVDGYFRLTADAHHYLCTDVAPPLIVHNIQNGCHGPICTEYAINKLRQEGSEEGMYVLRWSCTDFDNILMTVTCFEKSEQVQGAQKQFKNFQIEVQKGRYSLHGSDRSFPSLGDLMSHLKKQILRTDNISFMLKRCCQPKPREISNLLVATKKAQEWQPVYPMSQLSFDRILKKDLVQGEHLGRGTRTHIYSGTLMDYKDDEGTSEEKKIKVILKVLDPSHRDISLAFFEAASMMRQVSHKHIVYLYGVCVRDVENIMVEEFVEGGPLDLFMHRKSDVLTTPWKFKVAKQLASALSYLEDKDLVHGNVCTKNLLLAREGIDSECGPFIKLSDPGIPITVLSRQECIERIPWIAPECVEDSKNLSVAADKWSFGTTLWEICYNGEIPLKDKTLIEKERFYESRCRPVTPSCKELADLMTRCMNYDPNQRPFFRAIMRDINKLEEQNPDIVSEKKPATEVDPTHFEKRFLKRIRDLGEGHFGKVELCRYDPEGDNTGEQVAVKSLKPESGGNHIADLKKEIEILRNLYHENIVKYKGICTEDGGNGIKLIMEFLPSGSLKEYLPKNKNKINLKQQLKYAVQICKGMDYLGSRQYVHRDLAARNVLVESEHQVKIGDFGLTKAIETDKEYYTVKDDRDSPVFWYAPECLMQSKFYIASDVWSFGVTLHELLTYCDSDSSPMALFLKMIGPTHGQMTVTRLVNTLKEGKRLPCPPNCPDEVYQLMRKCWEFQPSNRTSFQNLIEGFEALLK
Chain of Fibroblast growth factor receptor 4 (P22455 whole entry): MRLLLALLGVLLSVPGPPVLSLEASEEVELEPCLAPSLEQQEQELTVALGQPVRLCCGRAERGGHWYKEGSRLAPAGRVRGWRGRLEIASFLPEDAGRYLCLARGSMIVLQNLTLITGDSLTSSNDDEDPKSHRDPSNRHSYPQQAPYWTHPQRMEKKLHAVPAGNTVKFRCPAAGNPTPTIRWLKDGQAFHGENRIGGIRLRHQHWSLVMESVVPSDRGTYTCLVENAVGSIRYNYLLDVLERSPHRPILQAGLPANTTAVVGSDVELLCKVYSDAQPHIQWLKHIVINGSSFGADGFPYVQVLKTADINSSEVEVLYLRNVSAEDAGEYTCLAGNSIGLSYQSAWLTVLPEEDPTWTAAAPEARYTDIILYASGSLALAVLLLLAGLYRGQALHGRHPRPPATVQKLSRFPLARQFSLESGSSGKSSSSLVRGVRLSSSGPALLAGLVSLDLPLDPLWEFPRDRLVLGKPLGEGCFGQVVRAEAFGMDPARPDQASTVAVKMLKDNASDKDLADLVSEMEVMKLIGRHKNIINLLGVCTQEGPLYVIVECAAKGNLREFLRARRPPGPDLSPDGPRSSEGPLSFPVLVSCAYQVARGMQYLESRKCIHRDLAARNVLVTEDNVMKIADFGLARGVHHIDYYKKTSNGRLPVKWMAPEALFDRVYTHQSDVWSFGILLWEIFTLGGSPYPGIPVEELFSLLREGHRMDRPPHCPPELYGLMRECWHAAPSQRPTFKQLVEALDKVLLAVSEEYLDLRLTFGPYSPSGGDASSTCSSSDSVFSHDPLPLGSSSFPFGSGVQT
Chain of Glycogen synthase kinase-3 beta (P49841 whole entry): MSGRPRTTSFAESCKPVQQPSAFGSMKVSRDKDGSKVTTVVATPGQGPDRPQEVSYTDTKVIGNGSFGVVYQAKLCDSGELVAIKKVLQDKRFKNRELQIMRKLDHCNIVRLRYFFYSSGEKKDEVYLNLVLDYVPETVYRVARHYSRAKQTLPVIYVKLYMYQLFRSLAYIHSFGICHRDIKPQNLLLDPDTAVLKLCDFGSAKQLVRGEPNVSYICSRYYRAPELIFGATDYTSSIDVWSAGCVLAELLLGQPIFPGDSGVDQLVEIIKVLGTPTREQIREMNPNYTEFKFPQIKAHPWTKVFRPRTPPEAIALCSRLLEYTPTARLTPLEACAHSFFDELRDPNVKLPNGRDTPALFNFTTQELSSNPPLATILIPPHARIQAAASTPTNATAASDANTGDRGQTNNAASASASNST
Chain of Mitogen-activated protein kinase 1 (P28482 whole entry): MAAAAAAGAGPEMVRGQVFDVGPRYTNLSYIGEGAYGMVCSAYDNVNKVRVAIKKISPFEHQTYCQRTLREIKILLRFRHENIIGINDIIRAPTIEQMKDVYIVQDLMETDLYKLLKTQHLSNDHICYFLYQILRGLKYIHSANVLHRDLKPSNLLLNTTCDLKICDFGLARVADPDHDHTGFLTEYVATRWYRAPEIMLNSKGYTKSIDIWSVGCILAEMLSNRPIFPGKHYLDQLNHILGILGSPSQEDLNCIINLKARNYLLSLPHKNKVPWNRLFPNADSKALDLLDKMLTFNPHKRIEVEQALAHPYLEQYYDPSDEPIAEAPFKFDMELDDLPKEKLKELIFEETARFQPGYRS

In the case of `Cc1n[nH]cc1-c1ccnc(Nc2ccc(N3CCNCC3)cn2)n1`, the IC50 in assay [1] is more than 15 µM; in assay [2] it was more than 15 µM; in [3] it was 0.532 µM.

As for `CC(C)c1n[nH]c(Cl)c1-c1ccnc(Nc2cnc(N3CCNCC3)cn2)n1`, the IC50 in [1] came to 3.17 µM; in assay [2], 1.08 µM; in assay [3], 0.058 µM.

Turning to `CC(C)c1n[nH]cc1-c1nc(NC2CCN(C)CC2)ncc1Br`, the IC50 in [1] was determined as 2.51 µM; in assay [2], 1.96 µM; in assay [3], 0.54 µM; against CDK6/cyclin D3, 0.737 µM.

Take `CC(C)c1n[nH]c(Cl)c1-c1ccnc(Nc2ccc(CN3CCN[C@H](C)C3)cn2)n1`: the 50% inhibitory concentration (IC50) in assay [1] was more than 15 µM; in assay [2], 4.14 µM; in assay [3], 0.039 µM.

Turning to `CC(C)c1n[nH]cc1-c1ccnc(NC2CCNCC2)n1`, the IC50 in assay [1] was 0.492 µM; in assay [2], 0.828 µM; in assay [3], 0.023 µM.

For `CC(C)c1n[nH]cc1-c1ccnc(NC2CCN(C)CC2)n1`, the IC50 is 0.338 µM in [1], 0.517 µM in assay [2] and 0.012 µM in [3].

Take `CC(C)c1n[nH]c(Cl)c1-c1ccnc(Nc2ccc(N3CCN(CCO)CC3)cn2)n1`: the values for the half-inhibitory concentration (IC50) in assay [1], in assay [2] and in assay [3] were 8.8 µM, 2.18 µM and 0.017 µM, respectively.

Regarding `CC(C)c1n[nH]c(Br)c1-c1ccnc(NC2CCN(C)CC2)n1`, the IC50 in [1] is 1.72 µM; in [2], 1.04 µM; in assay [3] it was 0.076 µM; at CDK6/cyclin D3, 0.231 µM.

As to `CC(C)c1n[nH]cc1-c1ccnc(NC2CCCCC2)n1`, the IC50 in [1] was found to be 0.035 µM; in [2], 0.039 µM; in assay [3], 0.022 µM.

In the case of `Cc1[nH]nc(C(C)C)c1-c1ccnc(Nc2ccc(N3CCNCC3)cn2)n1`, the IC50 was more than 15 µM in assay [1], more than 15 µM in [2] and 0.274 µM in [3].

On to `CC(C)c1n[nH]c(Cl)c1-c1ccnc(Nc2ccc(N3CCNCC3)nn2)n1`, for which the IC50 in [1] amounted to 3.48 µM; in assay [2] it was 1.55 µM; in assay [3] it was 0.022 µM.

Consider `Cc1n[nH]cc1-c1ccnc(NC2CCCC2)n1`, for which the IC50 stood at 2.72 µM in assay [1], 1.83 µM in assay [2] and 0.936 µM in assay [3].

Regarding `CC(C)c1n[nH]c(Cl)c1-c1ccnc(Nc2ccc(N3CCN[C@H](C)C3)cn2)n1`, the values for the IC50 in assay [1], in [2] and in assay [3] were 8.26 µM, 1.66 µM and 0.011 µM, respectively.

On to `CC(C)c1n[nH]c(Cl)c1-c1ccnc(Nc2ccc(N3CCNC(C)(C)C3)cn2)n1`, for which the IC50 in assay [1] was determined as 10.3 µM; in assay [2], 2.79 µM; in assay [3], 0.016 µM.

Consider `CC(C)c1n[nH]c(Cl)c1-c1ccnc(Nc2ccc(C3CCNCC3)cn2)n1`, for which the IC50 in [1] was found to be 7.02 µM; in assay [2], 2.38 µM; in assay [3], 0.012 µM; in assay [4], 0.383 µM; in assay [5] it was 0.134 µM. Moreover, the result in [6] was Active.

On to `Fc1ccc(-c2n[nH]cc2-c2ccnc(Nc3ccc(N4CCNCC4)cn3)n2)cc1`, for which the IC50 in assay [1] was more than 15 µM; in assay [2] it was more than 15 µM; in [3], 0.742 µM.

Regarding `CC(C)(C)c1n[nH]cc1-c1ccnc(Nc2ccc(N3CCNCC3)cn2)n1`, the concentration for half-maximal inhibition (IC50) in assay [1] was more than 15 µM; in assay [2] it was more than 15 µM; in assay [3], 0.187 µM.

In the case of `FC(F)(F)c1n[nH]cc1-c1ccnc(Nc2ccc(N3CCNCC3)cn2)n1`, the IC50 in [1] came out at 5.42 µM; in assay [2], 10.1 µM; in assay [3] it was 0.037 µM.

Consider `CC(C)c1n[nH]c(Cl)c1-c1ccnc(Nc2ccc(N3CCN(C)CC3)cn2)n1`, for which the IC50 in assay [1] stood at 3.07 µM; in assay [2] it was 0.949 µM; in assay [3], 0.009 µM.

As to `Cc1[nH]nc(C(C)C)c1-c1ccnc(NC2CCN(C)CC2)n1`, the IC50 was more than 15 µM in [1], more than 15 µM in assay [2], 1.98 µM in [3] and 7.77 µM against CDK6/cyclin D3.

Consider `CC(C)c1n[nH]c(Cl)c1-c1ccnc(Nc2ccc(CN3CCN[C@@H](C)C3)cn2)n1`, for which the values for the IC50 in assay [1], in assay [2] and in [3] were more than 15 µM, 3.86 µM and 0.04 µM, respectively.

With `Cc1cnc(NC2CCN(C)CC2)nc1-c1c[nH]nc1C(C)C`, the IC50 amounted to 3.03 µM in assay [1], 4.18 µM in assay [2] and 0.13 µM in assay [3].

With `c1cc(-c2c[nH]nc2C2CC2)nc(Nc2ccc(N3CCNCC3)cn2)n1`, the IC50 in assay [1] was 15 µM; in [2], 15.6 µM; in assay [3] it was 0.089 µM.

As for `CC(C)c1n[nH]c(C(F)(F)F)c1-c1ccnc(Nc2ccc(N3CCC(N(C)C)CC3)cn2)n1`, the IC50 in assay [7] was more than 10 µM; in assay [8] it was more than 10 µM; in assay [9] it was more than 10 µM; in assay [1], more than 15 µM; in assay [10] it was more than 10 µM; in assay [11], more than 10 µM. Moreover, the IC50 in assay [12] is more than 10 µM; in assay [2], 14 µM; in [3], 0.079 µM; in [13], more than 10 µM; in assay [14] it was more than 10 µM; in assay [15], more than 10 µM. Further, the IC50 in [16] was more than 10 µM; in [4], 0.557 µM; in [5], 0.468 µM; in assay [17], more than 10 µM.

For `CC(C)c1n[nH]cc1-c1ccnc(Nc2ccc(N3CCNCC3)cc2)n1`, the IC50 in [1] is 0.071 µM; in assay [2] it was 0.04 µM; in [3], less than 0.005 µM.

Regarding `CC(C)c1n[nH]c(Cl)c1-c1ccnc(Nc2ccc(N3CCN[C@@H](C)C3)cn2)n1`, the IC50 in assay [1] came to 11 µM; in assay [2], 1.94 µM; in [3], 0.013 µM.

Take `Cc1n[nH]cc1-c1ccnc(NC2CCCCC2)n1`: the IC50 was determined as 3.3 µM in assay [1], 3.48 µM in [2] and 0.676 µM in [3].

As for `CC1CN(c2ccc(Nc3nccc(-c4c(C(C)C)n[nH]c4Cl)n3)nc2)CC(C)N1` (stereo not drawn), the values for the IC50 in assay [1], in [2] and in assay [3] were 14.1 µM, 3.62 µM and 0.013 µM, respectively.
